Experimental data published in PMC11078046 (JBMR Plus, 2024).

B1: PTH(1-84): Recombinant human PTH(1-84), Natpara (Takeda); native parathyroid hormone comparator (protein, UniProt P01270 32-115, looked up)
Parathyroid hormone: SVSEIQLMHNLGKHLNSMERVEWLRKKLQDVHNFVALGAPLAPRDAGSQRPRKKEDNVLVESHEKSLGEADKADVNVLTKAKSQ
modifications: Parathyroid hormone

Tests used:
[1] = humans, given intravenously; cited from earlier work
[2] = tested on: thyroparathyroidectomized (TPTx) rats; assay: TPTx rat 7-day efficacy study; format: in vivo, Sprague–Dawley rats
Procedure, shortened: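 Female TPTx SD rats, 250–300 g, randomised on baseline calcium and weight (n = 12). Daily SC dosing in PBS (1 mL/kg) for 7 days. Day-1 jugular serum drawn from two cohorts at 0, 2, 6, 10, 18 and 24 h; calcium and phosphate measured on a Hitachi 7180. Predose serum on days −6, 4 and 7 assayed by osteocalcin, PINP and CTX-I ELISAs.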

[3] = tested on: thyroparathyroidectomized (TPTx) rats; assay: TPTx rat 28-day efficacy study; format: in vivo, Sprague–Dawley rats; conditions: daily SC 10 nmol/kg
Procedure, shortened: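 Female thyroparathyroidectomised Crl-CD SD rats, 215–290 g, randomised on baseline serum calcium and body weight after 9 days of acclimation. Daily SC dosing in PBS (1 mL/kg) for 28 days. Jugular serum taken in two alternating cohorts on days 1, 12 and 27 at 0, 2, 6, 10 and 24 h, run on a Hitachi 7180 analyser (n = 5/cohort). Urine n = 10/group. Distal femur BMD by pQCT, n = 10/group.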

| Molecule | plasma half-life [1] | serum calcium, day 1 after first dose ([2]; SC 3 nmol/kg, 0–24 h) | bone formation markers osteocalcin and PINP ([2]; daily SC 3 nmol/kg, serum, days 4 and 7) | serum phosphate, days 4 and 7 ([2]; daily SC 3 nmol/kg, three timepoints) | bone remodeling markers (osteocalcin, CTX, PINP) [3] | BMD, cortical region of the diaphysis (pQCT) ([3]; 28 days) | serum calcium ([3]; 28 days, days 1, 12, 27) | BMD, distal femur metaphysis (pQCT) ([3]; 28 days, vs TPTx: vehicle) | urinary calcium (creatinine-normalized) ([3]; days 1, 14, 27) | serum phosphate ([3]; days 12 and 27) |
| --- | --- | --- | --- | --- | --- | --- | --- | --- | --- | --- |
| PTH: endogenous human polypeptide, 84 amino acids in length | less than 10 min |  |  |  |  |  |  |  |  |  |
| B1 |  | unaffected | only induced a small increase | only transiently lower serum phosphate at the 2 h timepoints | increased serum concentrations of osteocalcin and CTX, but had only minimal effect on PINP | small but statistically significant decrease in BMD | no increase or only small increases in serum calcium | unchanged or slightly increased | not significantly increased | much smaller decrease in serum phosphate |
